Measured values as given in ChEMBL document CHEMBL3045478, “Insect antifeedant flavonoids from Gnaphalium affine D. Don” (2000).
The source made the active and inactive calls. The rule behind the calls is not given here.

Test system: Spodoptera litura
Test: Antifeedant activity against Spodoptera litura in compound treated cork borer from fresh sweet potato leaves by Choice Leaf-Disk Bioassay
Assay type: functional
Outline: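 Partly eaten disks were photocopied and scanned to digital files, and each treated disk was measured against an intact disk. Antifeedant index (AFI) = % treated consumed/(% treated + % control consumed) × 100. The effective dose was taken as the midpoint between complete inhibition and no effect.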

Structure (SMILES) | ED50 | pED50
COc1cc2oc(-c3ccccc3)c(OC)c(=O)c2c(O)c1O | 0.25 ×10⁻⁷ mol/cm2 | 7.6
COc1cc(O)cc(O)c1C(=O)/C=C/c1ccc(O)cc1 [HELICHRYSETIN] | 3.8 ×10⁻⁷ mol/cm2 | 6.42
COc1ccc(-c2oc3c(OC)c(OC)c(OC)c(O)c3c(=O)c2OC)cc1 [5-HYDROXYAURANETIN] | 1.1 ×10⁻⁷ mol/cm2 | 6.96
COc1ccc(/C=C/C(=O)c2c(O)cc(OC)cc2OC)cc1 [FLAVOKAWAIN A] | 90 ×10⁻⁷ mol/cm2 | 5.05
C=C(C)[C@H]1Cc2c(ccc3c2O[C@@H]2COc4cc(OC)c(OC)cc4[C@@H]2C3=O)O1 [ROTENONE] | 1.5 ×10⁻⁷ mol/cm2 | 6.82
COc1c(OC)c(O)c2c(=O)c(OC)c(-c3ccccc3)oc2c1OC | 0.2 ×10⁻⁷ mol/cm2 | 7.7
COc1cc(O)c2c(=O)c(OC)c(-c3ccc(OC)c(OC)c3)oc2c1 | inactive | –
COc1ccc(-c2cc(=O)c3c(OC)c(OC)c(OC)c(OC)c3o2)cc1 [TANGERETIN] | 2.8 ×10⁻⁷ mol/cm2 | 6.55
O=c1c(O)c(-c2ccc(O)c(O)c2)oc2cc(O)cc(O)c12 | inactive | –
COc1ccc(-c2cc(=O)c3c(O)c(OC)c(OC)c(OC)c3o2)cc1 [GARDENIN B] | 1.8 ×10⁻⁷ mol/cm2 | 6.74
